From ChEMBL document CHEMBL1772948, “Chemistry and biology of macrolide antiparasitic agents” (J Med Chem, 2011)
Values after ≈ are worked out from the molar mass of the structure shown. Active and inactive are the calls of the source. The rule behind the calls is not given here.

Key:
Toxoplasma gondii [1] = assay: Antiparasitic activity against yellow fluorescent protein expressing Toxoplasma gondii 2F-1 infected in HFF treated 6 hrs after infection measured after 48 hrs; assay type: functional, organism-based
Toxoplasma gondii [2] = assay: Antiparasitic activity against green fluorescent protein expressing hwgprt deficient Toxoplasma gondii RH infected in HFF assessed as reduction of ycf24/UPRT genes copy number ratio at 10 uM […] followed by reinoculated into fresh HFF monolayers measured after 48 hrs by RT-PCR analysis; assay type: functional
Toxoplasma gondii [3] = assay: (§1) Antiparasitic activity against green fluorescent protein expressing […] deficient Toxoplasma gondii RH infected in HFF assessed as reduction of ycf24/UPRT genes copy number ratio at 1 uM treated for 48 hrs immediately after infection followed by reinoculated into fresh HFF monolayers measured after 48 hrs by RT-PCR analysis; assay type: functional
How it was run: (§2)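 Tachyzoites were seeded on confluent HFF in 6-well plates at 2×10^5 per well, in DMEM with 10% FBS and 1% PS at 37 °C, 5% CO2. Harvested tachyzoites were reinoculated into fresh HFF without drug for a second cycle. Parasites were pelleted by centrifugation and the plastid ycf24 to nuclear UPRT copy ratio was read by qPCR (40 cycles, 94 °C 3 s / 60 °C 30 s). At least triplicate.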

Toxoplasma gondii [4] = assay: Antiparasitic activity against yellow fluorescent protein expressing Toxoplasma gondii 2F-1 infected in HFF treated immediately after infection measured after 48 hrs; assay type: functional, organism-based; details: 2F-1, 48 h
Toxoplasma gondii [5] = assay: Antiparasitic activity against yellow fluorescent protein expressing Toxoplasma gondii 2F-1 treated immediately after infection for 48 hrs followed by reinoculated into fresh HFF monolayers measured after 48 hrs; assay type: functional, organism-based; details: 2F-1, 48 h
How it was run: (§3)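 Two-cycle protocol in HFF at 37 °C, 5% CO2, DMEM with 10% FBS. "0h": compound added with parasites, 48 h. "6h": parasites pre-incubated 6 h, uninvaded parasites removed, fresh medium with compound added, 42 h. Released tachyzoites were then harvested, purified and inoculated into fresh HFF without compound for the 2nd cycle. At least triplicate.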

Toxoplasma gondii [6] = assay: Antiparasitic activity against green fluorescent protein expressing […] deficient Toxoplasma gondii RH infected in HFF assessed as decrease in density of parasitophorous vacuoles at 10 uM treated immediately after infection measured after 24 hrs by microscopic analysis; assay type: functional, organism-based
How it was run: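 GFP T. gondii RHΔhxgprt in HFF, compound (10 μM) added either with the inoculum ("0h") or after 6 h pre-infection and washing ("6h"); vacuoles per microscope field scored at 24 h, at least 20 random fields from each of three experiments.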

Bacillus subtilis = assay: Antibacterial activity against Bacillus subtilis; assay type: functional
Toxoplasma gondii [7] = assay: Antiparasitic activity against green fluorescent protein expressing hwgprt deficient Toxoplasma gondii RH at 5 uM treated 6 hrs after infection for 42 hrs followed by reinoculated into fresh HFF monolayers measured after 48 hrs; assay type: functional, organism-based; how it was run: as §3
Toxoplasma gondii [8] = assay: Antiparasitic activity against clindamycin-resistant Toxoplasma gondii 4 infected in HFF assessed as reduction of ycf24/UPRT genes copy number ratio at 1 uM treated for 48 hrs after 6 hrs infection followed by reinoculated into fresh HFF monolayers measured after 48 hrs by RT-PCR analysis; assay type: functional
Toxoplasma gondii [9] = assay: Antiparasitic activity against clindamycin-resistant Toxoplasma gondii 4 infected in HFF assessed as reduction of ycf24/UPRT genes copy number ratio at 1 uM treated for 48 hrs immediately after infection followed by reinoculated into fresh HFF monolayers measured after 48 hrs by RT-PCR analysis; assay type: functional; how it was run: as §2
Toxoplasma gondii [10] = assay: (§4) Antiparasitic activity against green fluorescent protein expressing hwgprt deficient Toxoplasma gondii RH infected in HFF assessed as reduction of ycf24/UPRT genes copy number ratio at 1 uM treated for 48 hrs after 6 hrs infection followed by reinoculated into fresh HFF monolayers measured after 48 hrs by RT-PCR analysis; assay type: functional
Toxoplasma gondii [11] = assay: Antiparasitic activity against green fluorescent protein expressing hwgprt deficient Toxoplasma gondii RH infected in HFF assessed as reduction of ycf24/UPRT genes copy number ratio at 10 uM treated for 42 hrs starting 6 hrs after infection followed by reinoculated into fresh HFF monolayers measured after 48 hrs by RT-PCR analysis
Toxoplasma gondii [12] = assay: Antiparasitic activity against green fluorescent protein expressing […] deficient Toxoplasma gondii RH infected in HFF assessed as parasite doubling time at 5 uM treated immediately after infection measured after 48 hrs; assay type: functional
How it was run: (§5)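 HFF were grown on glass coverslips in 12-well plates and infected with 2×10^4 GFP tachyzoites per well. Compound was added with the inoculum; the first cycle ran 48 h, and the second cycle ran in fresh HFF without drug. Parasites per vacuole were counted by fluorescence microscopy, at least 50 random vacuoles per well, to derive doubling time. Three independent experiments.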

Toxoplasma gondii [13] = assay: Antiparasitic activity against Toxoplasma gondii 2F-1 expressing yellow fluorescent protein infected in HFF after 4 days; assay type: functional, organism-based; details: 2F-1, 96 h
Toxoplasma gondii [14] = assay: Antiparasitic activity against clindamycin-resistant Toxoplasma gondii 4 infected in HFF assessed as reduction of ycf24/UPRT genes copy number ratio at 0.1 uM treated for 48 hrs immediately after infection followed by reinoculated into fresh HFF monolayers measured after 48 hrs by RT-PCR analysis; assay type: functional
How it was run: as §2, with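 “CO2. Compound was added together with the parasite inoculum, and cultures ran 48 h.” for “CO2.”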

Toxoplasma gondii [15] = assay: as §4, with “0.1” for “1”; assay type: functional
How it was run: (§6)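 Tachyzoites were seeded on confluent HFF monolayers in 6-well plates at 2×10^5 per well, in DMEM with 10% FBS and 1% PS at 37 °C, 5% CO2. After 6 h pre-infection, the medium was replaced with medium containing compound for 42 h. Released parasites were reinoculated into fresh HFF without drug for 48 h, collected by centrifugation, and measured by qPCR as the ratio of plastid ycf24 to nuclear UPRT copies. At least triplicate.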

Toxoplasma gondii [16] = assay: Antiparasitic activity against yellow fluorescent protein expressing Toxoplasma gondii 2F-1 treated 6 hrs after infection for 42 hrs followed by reinoculated into fresh HFF monolayers measured after 48 hrs; assay type: functional, organism-based; how it was run: as §3
Toxoplasma gondii [17] = assay: Antiparasitic activity against clindamycin-resistant Toxoplasma gondii 4 infected in HFF assessed as reduction of ycf24/UPRT genes copy number ratio at 10 uM treated for 48 hrs after 6 hrs infection followed by reinoculated into fresh HFF monolayers measured after 48 hrs by RT-PCR analysis; assay type: functional; how it was run: as §6
Toxoplasma gondii [18] = assay: as §1, with “0.1” for “1”; assay type: functional
How it was run: as §2, with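 “CO2. Compound was added together with the parasite inoculum, and cultures ran 48 h.” for “CO2.”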

Toxoplasma gondii [19] = assay: Antiparasitic activity against clindamycin-resistant Toxoplasma gondii 4 infected in HFF assessed as reduction of ycf24/UPRT genes copy number ratio at 0.1 uM treated for 48 hrs after 6 hrs infection followed by reinoculated into fresh HFF monolayers measured after 48 hrs by RT-PCR analysis; assay type: functional; how it was run: as §6
Toxoplasma gondii [20] = assay: Antiparasitic activity against green fluorescent protein expressing […] deficient Toxoplasma gondii RH assessed as parasite doubling time at 5 uM treated immediately after infection for 48 hrs followed by reinoculated into fresh HFF monolayers measured after 48 hrs; assay type: functional; how it was run: as §5
Toxoplasma gondii [21] = assay: Antiparasitic activity against green fluorescent protein expressing […] deficient Toxoplasma gondii RH infected in HFF at 5 uM treated immediately after infection measured after 48 hrs; assay type: functional, organism-based
How it was run: (§7)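 GFP-expressing RHΔhxgprt tachyzoites were grown on HFF on glass coverslips in 12-well plates (2×10^4/well). Compound was added either with the parasites ("0h", 48 h) or after a 6 h pre-infection and medium change ("6h", 42 h). Parasites per vacuole were counted by fluorescence microscopy in at least 50 random vacuoles per well. Three independent experiments.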

HFF = assay: Cytotoxicity against HFF after 48 hrs by MTS assay; assay type: cell-based; details: human
How it was run: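 Low-passage HFF seeded in 96-well plates and incubated 24h at 37 °C, then exposed to varying macrolide concentrations for 2 days; medium replaced with fresh medium plus MTS, 4h at 37 °C, absorbance 490 nm; CC50 = dose reducing viability by 50%.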

Toxoplasma gondii [22] = assay: Antiparasitic activity against green fluorescent protein expressing hwgprt deficient Toxoplasma gondii RH at 5 uM treated immediately after infection for 48 hrs followed by reinoculated into fresh HFF monolayers measured after 48 hrs; assay type: functional, organism-based; how it was run: as §3
Toxoplasma gondii [23] = assay: Antiparasitic activity against clindamycin-resistant Toxoplasma gondii 4 infected in HFF assessed as reduction of ycf24/UPRT genes copy number ratio at 10 uM treated for 48 hrs immediately after infection followed by reinoculated into fresh HFF monolayers measured after 48 hrs by RT-PCR analysis; assay type: functional
How it was run: as §2, with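 “CO2. Compound was added together with the parasite inoculum, and cultures ran 48 h.” for “CO2.”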

Toxoplasma gondii [24] = assay: Antiparasitic activity against green fluorescent protein expressing […] deficient Toxoplasma gondii RH infected in HFF at 5 uM treated 6 hrs after infection measured after 48 hrs; assay type: functional, organism-based; how it was run: as §7

With `CC[C@H]1OC(=O)[C@H](C)[C@@H](O[C@H]2C[C@@](C)(OC)[C@@H](O)[C@H](C)O2)[C@H](C)[C@@H](O[C@@H]2O[C@H](C)C[C@H](N(C)C)[C@H]2O)[C@](C)(O)C[C@@H](C)CN(Cc2ccccc2)[C@H](C)[C@@H](O)[C@]1(C)O` the IC50 (Toxoplasma gondii [1]) was 9 µM, the Ratio (Toxoplasma gondii [2]) was 6 and the Ratio (Toxoplasma gondii [3]) was 7. For the same compound, the IC50 (Toxoplasma gondii [4]) was 5 µM, the IC50 (Toxoplasma gondii [5]) was 0.5 µM and the Activity (Toxoplasma gondii [6]) was “Active”. The MIC (Bacillus subtilis) was 0.3 µM (≈ 0.248 µg/mL), the Activity (Toxoplasma gondii [7]) was “Active” and the Ratio (Toxoplasma gondii [8]) was 3. For the same compound, the Ratio (Toxoplasma gondii [9]) was 8, the Ratio (Toxoplasma gondii [10]) was 5 and the Ratio (Toxoplasma gondii [11]) was 13. It also gave a Time (Toxoplasma gondii [12]) of 9.5 h, an IC50 (Toxoplasma gondii [13]) of 2 µM and a Ratio (Toxoplasma gondii [14]) of 23. It also gave a Ratio (Toxoplasma gondii [15]) of 17, an IC50 (Toxoplasma gondii [16]) of 0.5 µM and a Ratio (Toxoplasma gondii [17]) of 5. For the same compound, the Ratio (Toxoplasma gondii [18]) was 13, the Ratio (Toxoplasma gondii [19]) was 15 and the Time (Toxoplasma gondii [20]) was over 16 h. The Activity (Toxoplasma gondii [21]) was “Active”, the CC50 (HFF) was 32 µM and the Activity (Toxoplasma gondii [22]) was “Active”. The Ratio (Toxoplasma gondii [23]) was 11 and the Activity (Toxoplasma gondii [24]) was “Active”.
